Measured values as given in ChEMBL document CHEMBL2086252, “Syntheses and evaluation of anticonvulsant activity of novel branched alkyl carbamates” (J Med Chem, 2012).
Activity calls are given as the source filed them. The calls are words filed in the database; no cut-off is given here.

Assays:
Mus musculus [1] = experiment: Neurotoxicity in albino CF1 mouse assessed as minimal motor impairment at 30 mg/kg, ip after 0.5 hrs by rotarod test; format: toxicity, organism-based; set-up: dose 30 mg/kg, route intraperitoneal; conditions: in vivo
Method in brief: (§1)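 Mice dosed ip at 30, 100 or 300 mg/kg, then tested 0.5 h and 4 h after administration in the MES or scMet test. Protection was recorded as animals protected over animals tested. Neurotoxicity was recorded as motor impairment or sedation, as animals affected over animals tested.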

Rattus norvegicus [2] = experiment: Neurotoxicity in pilocarpine-induced status epilepticus Sprague-Dawley albino rat model assessed as minimal motor impairment at 300 mg/kg, ip after 1 hr by rotarod test; format: toxicity, organism-based; set-up: dose 300 mg/kg, route intraperitoneal; conditions: in vivo
Method in brief: (§2)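 Rat pilocarpine status epilepticus model: test carbamate given at 0 or 30 min after the first observed Racine stage 3 motor seizure, which marks SE onset. Neurotoxicity was scored within the same model.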

Rattus norvegicus [3] = experiment: Neurotoxicity in pilocarpine-induced status epilepticus Sprague-Dawley albino rat model assessed as minimal motor impairment at 300 mg/kg, ip after 2 hrs by rotarod test; format: toxicity, organism-based; set-up: dose 300 mg/kg, route intraperitoneal; conditions: in vivo; method in brief: as §2
Rattus norvegicus [4] = experiment: Anticonvulsant activity in Sprague-Dawley albino rat assessed as protection against maximal electroshock-induced seizures at 30 mg/kg, po after 1 hr; format: functional, organism-based; set-up: dose 30 mg/kg
Method in brief: (§3)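 Rats dosed orally. Anti-MES protection was scored as animals protected over animals tested at each time after dosing. Neurotoxicity was scored as motor impairment or sedation, as animals affected over animals tested.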

Rattus norvegicus [5] = experiment: Anticonvulsant activity in Sprague-Dawley albino rat assessed as protection against maximal electroshock-induced seizures at 30 mg/kg, po after 15 mins; format: functional, organism-based; set-up: dose 30 mg/kg; method in brief: as §3
Rattus norvegicus [6] = experiment: Anticonvulsant activity in Sprague-Dawley albino rat assessed as protection against maximal electroshock-induced seizures at 30 mg/kg, po after 4 hrs; format: functional, organism-based; set-up: dose 30 mg/kg; method in brief: as §3
Mus musculus [7] = experiment: Anticonvulsant activity in albino CF1 mouse assessed as protection against subcutaneous metrazol-induced seizures at 100 mg/kg, ip after 0.5 hrs; format: functional, organism-based; set-up: dose 100 mg/kg; method in brief: as §1
Mus musculus [8] = experiment: Anticonvulsant activity in albino CF1 mouse assessed as protection against subcutaneous metrazol-induced seizures at 30 mg/kg, ip after 0.5 hrs; format: functional, organism-based; set-up: dose 30 mg/kg; method in brief: as §1
Rattus norvegicus [9] = experiment: Neurotoxicity in pilocarpine-induced status epilepticus Sprague-Dawley albino rat model assessed as minimal motor impairment at 30 mg/kg, ip after 0.25 hr by rotarod test; format: toxicity, organism-based; set-up: dose 30 mg/kg, route intraperitoneal; conditions: in vivo; method in brief: as §2
Rattus norvegicus [10] = experiment: Neurotoxicity in pilocarpine-induced status epilepticus Sprague-Dawley albino rat model assessed as minimal motor impairment at 30 mg/kg, ip after 4 hrs by rotarod test; format: toxicity, organism-based; set-up: dose 30 mg/kg, route intraperitoneal; conditions: in vivo; method in brief: as §2
Mus musculus [11] = experiment: Anticonvulsant activity in albino CF1 mouse assessed as protection against maximal electroshock-induced seizures at 300 mg/kg, ip after 0.5 hrs; format: functional, organism-based; set-up: dose 300 mg/kg; method in brief: as §1
Mus musculus [12] = experiment: Anticonvulsant activity in albino CF1 mouse assessed as protection against subcutaneous metrazol-induced seizures at 100 mg/kg, ip after 4 hrs; format: functional, organism-based; set-up: dose 100 mg/kg; method in brief: as §1
Mus musculus [13] = experiment: Neurotoxicity in albino CF1 mouse assessed as minimal motor impairment at 100 mg/kg, ip after 4 hrs by rotarod test; format: toxicity, organism-based; set-up: dose 100 mg/kg, route intraperitoneal; conditions: in vivo; method in brief: as §1
Rattus norvegicus [14] = experiment: Neurotoxicity in pilocarpine-induced status epilepticus Sprague-Dawley albino rat model assessed as minimal motor impairment at 30 mg/kg, ip after 0.5 hrs by rotarod test; format: toxicity, organism-based; set-up: dose 30 mg/kg, route intraperitoneal; conditions: in vivo; method in brief: as §2
Mus musculus [15] = experiment: Anticonvulsant activity in albino CF1 mouse assessed as protection against maximal electroshock-induced seizures at 100 mg/kg, ip after 4 hrs; format: functional, organism-based; set-up: dose 100 mg/kg; method in brief: as §1
Mus musculus [16] = experiment: Anticonvulsant activity in albino CF1 mouse assessed as protection against subcutaneous metrazol-induced seizures at 30 mg/kg, ip after 4 hrs; format: functional, organism-based; set-up: dose 30 mg/kg; method in brief: as §1
Mus musculus [17] = experiment: Anticonvulsant activity in albino CF1 mouse assessed as protection against subcutaneous metrazol-induced seizures at 300 mg/kg, ip after 0.5 hrs; format: functional, organism-based; set-up: dose 300 mg/kg; method in brief: as §1
Rattus norvegicus [18] = experiment: Neurotoxicity in pilocarpine-induced status epilepticus Sprague-Dawley albino rat model assessed as minimal motor impairment at 300 mg/kg, ip after 0.25 hr by rotarod test; format: toxicity, organism-based; set-up: dose 300 mg/kg, route intraperitoneal; conditions: in vivo; method in brief: as §2
Rattus norvegicus [19] = experiment: Anticonvulsant activity in Sprague-Dawley albino rat assessed as protection against maximal electroshock-induced seizures at 30 mg/kg, po after 30 mins; format: functional, organism-based; set-up: dose 30 mg/kg; method in brief: as §3
Rattus norvegicus [20] = experiment: Neurotoxicity in pilocarpine-induced status epilepticus Sprague-Dawley albino rat model assessed as minimal motor impairment at 300 mg/kg, ip after 0.5 hrs by rotarod test; format: toxicity, organism-based; set-up: dose 300 mg/kg, route intraperitoneal; conditions: in vivo; method in brief: as §2
Rattus norvegicus [21] = experiment: Neurotoxicity in pilocarpine-induced status epilepticus Sprague-Dawley albino rat model assessed as minimal motor impairment at 30 mg/kg, ip after 2 hrs by rotarod test; format: toxicity, organism-based; set-up: dose 30 mg/kg, route intraperitoneal; conditions: in vivo; method in brief: as §2
Rattus norvegicus [22] = experiment: Neurotoxicity in pilocarpine-induced status epilepticus Sprague-Dawley albino rat model assessed as minimal motor impairment at 100 mg/kg, ip after 0.25 hr by rotarod test; format: toxicity, organism-based; set-up: dose 100 mg/kg, route intraperitoneal; conditions: in vivo
Rattus norvegicus [23] = experiment: Neurotoxicity in pilocarpine-induced status epilepticus Sprague-Dawley albino rat model assessed as minimal motor impairment at 100 mg/kg, ip after 0.5 hrs by rotarod test; format: toxicity, organism-based; set-up: dose 100 mg/kg, route intraperitoneal; conditions: in vivo
Rattus norvegicus [24] = experiment: Neurotoxicity in pilocarpine-induced status epilepticus Sprague-Dawley albino rat model assessed as minimal motor impairment at 30 mg/kg, ip after 1 hr by rotarod test; format: toxicity, organism-based; set-up: dose 30 mg/kg, route intraperitoneal; conditions: in vivo; method in brief: as §2
Mus musculus [25] = experiment: Neurotoxicity in albino CF1 mouse assessed as minimal motor impairment at 300 mg/kg, ip after 4 hrs by rotarod test; format: toxicity, organism-based; set-up: dose 300 mg/kg, route intraperitoneal; conditions: in vivo; method in brief: as §1
Rattus norvegicus [26] = experiment: Neurotoxicity in pilocarpine-induced status epilepticus Sprague-Dawley albino rat model assessed as minimal motor impairment at 300 mg/kg, ip after 4 hrs by rotarod test; format: toxicity, organism-based; set-up: dose 300 mg/kg, route intraperitoneal; conditions: in vivo; method in brief: as §2
Rattus norvegicus [27] = experiment: Neurotoxicity in pilocarpine-induced status epilepticus Sprague-Dawley albino rat model assessed as minimal motor impairment at 100 mg/kg, ip after 4 hrs by rotarod test; format: toxicity, organism-based; set-up: dose 100 mg/kg, route intraperitoneal; conditions: in vivo
Rattus norvegicus [28] = experiment: Neurotoxicity in Sprague-Dawley albino rat assessed as minimal motor impairment at 30 mg/kg, po by rotarod test; format: toxicity, organism-based; set-up: dose 30 mg/kg, route oral; conditions: in vivo; method in brief: as §3
Mus musculus [29] = experiment: Anticonvulsant activity in albino CF1 mouse assessed as protection against maximal electroshock-induced seizures at 300 mg/kg, ip after 4 hrs; format: functional, organism-based; set-up: dose 300 mg/kg; method in brief: as §1
Mus musculus [30] = experiment: Anticonvulsant activity in albino CF1 mouse assessed as protection against subcutaneous metrazol-induced seizures at 300 mg/kg, ip after 4 hrs; format: functional, organism-based; set-up: dose 300 mg/kg; method in brief: as §1
Mus musculus [31] = experiment: Anticonvulsant activity in albino CF1 mouse assessed as protection against maximal electroshock-induced seizures at 30 mg/kg, ip after 4 hrs; format: functional, organism-based; set-up: dose 30 mg/kg; method in brief: as §1
Mus musculus [32] = experiment: Neurotoxicity in albino CF1 mouse assessed as minimal motor impairment at 30 mg/kg, ip after 4 hrs by rotarod test; format: toxicity, organism-based; set-up: dose 30 mg/kg, route intraperitoneal; conditions: in vivo; method in brief: as §1
Rattus norvegicus [33] = experiment: Anticonvulsant activity in Sprague-Dawley albino rat assessed as protection against maximal electroshock-induced seizures at 30 mg/kg, po after 2 hrs; format: functional, organism-based; set-up: dose 30 mg/kg; method in brief: as §3
Rattus norvegicus [34] = experiment: Neurotoxicity in pilocarpine-induced status epilepticus Sprague-Dawley albino rat model assessed as minimal motor impairment at 100 mg/kg, ip after 2 hrs by rotarod test; format: toxicity, organism-based; set-up: dose 100 mg/kg, route intraperitoneal; conditions: in vivo
Mus musculus [35] = experiment: Anticonvulsant activity in albino CF1 mouse assessed as protection against maximal electroshock-induced seizures at 30 mg/kg, ip after 0.5 hrs; format: functional, organism-based; set-up: dose 30 mg/kg; method in brief: as §1
Rattus norvegicus [36] = experiment: Neurotoxicity in pilocarpine-induced status epilepticus Sprague-Dawley albino rat model assessed as minimal motor impairment at 100 mg/kg, ip after 1 hr by rotarod test; format: toxicity, organism-based; set-up: dose 100 mg/kg, route intraperitoneal; conditions: in vivo
Mus musculus [37] = experiment: Neurotoxicity in albino CF1 mouse assessed as minimal motor impairment at 300 mg/kg, ip after 0.5 hrs by rotarod test; format: toxicity, organism-based; set-up: dose 300 mg/kg, route intraperitoneal; conditions: in vivo; method in brief: as §1
Mus musculus [38] = experiment: Neurotoxicity in albino CF1 mouse assessed as minimal motor impairment at 100 mg/kg, ip after 0.5 hrs by rotarod test; format: toxicity, organism-based; set-up: dose 100 mg/kg, route intraperitoneal; conditions: in vivo; method in brief: as §1

SMILES	Activity (Mus musculus [1])	Activity (Rattus norvegicus [2])	Activity (Rattus norvegicus [3])	Activity (Rattus norvegicus [4])	Activity (Rattus norvegicus [6])	Activity (Mus musculus [7])	Activity (Mus musculus [8])	Activity (Rattus norvegicus [9])	Activity (Rattus norvegicus [10])	Activity (Mus musculus [11])	Activity (Mus musculus [12])	Activity (Rattus norvegicus [14])	Activity (Mus musculus [15])	Activity (Mus musculus [16])	Activity (Mus musculus [17])	Activity (Rattus norvegicus [18])	Activity (Rattus norvegicus [20])	Activity (Rattus norvegicus [21])	Activity (Rattus norvegicus [22])	Activity (Rattus norvegicus [23])	further results
CCCC(COC(N)=O)C(C)CC (racemic)	Non-toxic	Non-toxic	Non-toxic	inactive	inactive	inactive	inactive	Toxic	Toxic	Active	inactive	Toxic	inactive	inactive	Active	Non-toxic	Non-toxic	Toxic	Toxic	Toxic	Activity (Rattus norvegicus [5]): inactive; Activity (Mus musculus [13]): Non-toxic; Activity (Rattus norvegicus [19]): inactive; Activity (Rattus norvegicus [24]): Toxic; Activity (Mus musculus [25]): Non-toxic; Activity (Rattus norvegicus [26]): Non-toxic; Activity (Rattus norvegicus [27]): Non-toxic; Activity (Rattus norvegicus [28]): Non-toxic; Activity (Mus musculus [29]): Active; Activity (Mus musculus [30]): inactive; Activity (Mus musculus [31]): inactive; Activity (Mus musculus [32]): Non-toxic; Activity (Rattus norvegicus [33]): inactive; Activity (Rattus norvegicus [34]): Non-toxic; Activity (Mus musculus [35]): inactive
CCCC(CCC)COC(=O)NC	Non-toxic	Toxic	Toxic	inactive	inactive	inactive	inactive	Non-toxic	Non-toxic	Active	inactive	Non-toxic	inactive	inactive	Active	Toxic	Toxic	Non-toxic	Toxic	Toxic	Activity (Rattus norvegicus [5]): inactive; Activity (Rattus norvegicus [19]): inactive; Activity (Rattus norvegicus [24]): Non-toxic; Activity (Mus musculus [25]): Non-toxic; Activity (Rattus norvegicus [26]): Toxic; Activity (Rattus norvegicus [27]): Non-toxic; Activity (Rattus norvegicus [28]): Non-toxic; Activity (Mus musculus [29]): Active; Activity (Mus musculus [30]): inactive; Activity (Rattus norvegicus [36]): Toxic; Activity (Mus musculus [31]): inactive; Activity (Rattus norvegicus [33]): inactive; Activity (Rattus norvegicus [34]): Non-toxic; Activity (Mus musculus [35]): inactive
CC(COC(N)=O)CC(C)(C)C (racemic)	Non-toxic	Toxic	Toxic	inactive	inactive	inactive	inactive	Non-toxic	Non-toxic	Active	inactive	Non-toxic	inactive	inactive	Active	Toxic	Toxic	Non-toxic	Toxic	Toxic	Activity (Mus musculus [13]): Non-toxic; Activity (Mus musculus [37]): Toxic; Activity (Rattus norvegicus [24]): Non-toxic; Activity (Mus musculus [25]): Non-toxic; Activity (Rattus norvegicus [26]): Non-toxic; Activity (Rattus norvegicus [27]): Non-toxic; Activity (Rattus norvegicus [28]): Non-toxic; Activity (Mus musculus [29]): Active; Activity (Mus musculus [30]): inactive; Activity (Mus musculus [31]): inactive; Activity (Mus musculus [32]): Non-toxic; Activity (Rattus norvegicus [33]): inactive; Activity (Rattus norvegicus [34]): Non-toxic; Activity (Mus musculus [38]): Non-toxic; Activity (Mus musculus [35]): inactive
